According to article PMC3970846 (Toxicology and applied pharmacology, 2013):
≈ marks a conversion by molar mass, not a printed value.

Legend:
human 2B6 = details: ref Talakad et al., 2009; cited from earlier work
2B37v2 V114I [1] = molecular target: T1, 2B37v2 V114I (Neotoma lepida, UniProt J9JD75, V114I, form not given); experiment: 7-BR O-debenzylation, reconstituted system; assay type: biochemical; details: enzyme 2B37v2 V114I
[2] = Solubility limit in aqueous solutions; assay type: physicochemical
2B36v1 [3] = molecular target: T2, 2B36v1 (Neotoma lepida, UniProt J7EWE5); experiment: 7-BR O-debenzylation, reconstituted system; assay type: biochemical
2B37v1 K262R [4] = molecular target: T3, 2B37v1 K262R (Neotoma lepida, UniProt J7EWE1, K262R, form not given); experiment: 7-BR O-debenzylation, reconstituted system; assay type: biochemical; details: enzyme 2B37v1 K262R
2B35v1 [5] = molecular target: T4, 2B35v1 (Neotoma lepida, UniProt J7EVA5); experiment: 7-BR O-debenzylation, reconstituted system; assay type: biochemical; details: substrate 7-BR; enzyme 2B35v1
T4 sequence (J7EVA5 22-491): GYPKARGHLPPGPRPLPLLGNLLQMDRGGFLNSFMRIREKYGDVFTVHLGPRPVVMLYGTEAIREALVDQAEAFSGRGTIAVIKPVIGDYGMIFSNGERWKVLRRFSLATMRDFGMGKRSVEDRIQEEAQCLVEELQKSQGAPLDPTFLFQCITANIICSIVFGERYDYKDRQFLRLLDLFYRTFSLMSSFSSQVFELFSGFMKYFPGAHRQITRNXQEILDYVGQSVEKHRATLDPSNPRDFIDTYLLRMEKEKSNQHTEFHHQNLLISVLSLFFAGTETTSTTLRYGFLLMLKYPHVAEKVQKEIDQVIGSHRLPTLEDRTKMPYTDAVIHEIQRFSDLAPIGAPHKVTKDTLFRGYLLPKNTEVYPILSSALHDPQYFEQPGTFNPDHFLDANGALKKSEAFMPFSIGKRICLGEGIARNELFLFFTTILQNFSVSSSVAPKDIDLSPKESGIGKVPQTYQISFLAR
How it was run: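 Same His4-tagged enzyme and purification, and same reconstituted system (P450:rat reductase:rat b5 1:4:2). 7-BR 0–10 μM in 50 mM HEPES pH 7.4, 15 mM MgCl2. NADPH 1 mM final started the reaction, 10 min at 37 °C, then methanol quench. Resorufin read at ex 550/em 580 nm, calibrated daily with 0–2 μM resorufin. Steady-state parameters from Michaelis-Menten regression.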

2B37v2 V480L [6] = molecular target: T5, 2B37v2 V480L (Neotoma lepida, UniProt J9JD75, V480L, form not given); experiment: 7-BR O-debenzylation, reconstituted system; assay type: biochemical; details: enzyme 2B37v2 V480L
2B37v2 [7] = molecular target: T6, 2B37v2 (Neotoma lepida, UniProt J9JD75); experiment: 7-BR O-debenzylation, reconstituted system; assay type: biochemical; details: enzyme 2B37v2
2B37v1 [8] = molecular target: T7, 2B37v1 (Neotoma lepida, UniProt J7EWE1); experiment: 7-BR O-debenzylation, reconstituted system; assay type: biochemical; details: enzyme 2B37v1
rat 2B1 [9] = molecular target: rat 2B1 (Rattus norvegicus, UniProt P00176, E2A/G22K/H23K/K25S/N29K/P24T/R27K); experiment: 7-BR O-debenzylation, reconstituted system; assay type: biochemical; details: enzyme 2B1
2B37v2 R262K [10] = molecular target: T8, 2B37v2 R262K (Neotoma lepida, UniProt J9JD75, R262K, form not given); experiment: 7-BR O-debenzylation, reconstituted system; assay type: biochemical; details: enzyme 2B37v2 R262K
rat 2B1 [11] = molecular target: T9, rat 2B1 (Rattus norvegicus, UniProt P00176, E2A/G22K/H23K/K25S/N29K/P24T/R27K); assay type: binding
T9 sequence (P00176 with tags, fused parts or gaps limits assumed): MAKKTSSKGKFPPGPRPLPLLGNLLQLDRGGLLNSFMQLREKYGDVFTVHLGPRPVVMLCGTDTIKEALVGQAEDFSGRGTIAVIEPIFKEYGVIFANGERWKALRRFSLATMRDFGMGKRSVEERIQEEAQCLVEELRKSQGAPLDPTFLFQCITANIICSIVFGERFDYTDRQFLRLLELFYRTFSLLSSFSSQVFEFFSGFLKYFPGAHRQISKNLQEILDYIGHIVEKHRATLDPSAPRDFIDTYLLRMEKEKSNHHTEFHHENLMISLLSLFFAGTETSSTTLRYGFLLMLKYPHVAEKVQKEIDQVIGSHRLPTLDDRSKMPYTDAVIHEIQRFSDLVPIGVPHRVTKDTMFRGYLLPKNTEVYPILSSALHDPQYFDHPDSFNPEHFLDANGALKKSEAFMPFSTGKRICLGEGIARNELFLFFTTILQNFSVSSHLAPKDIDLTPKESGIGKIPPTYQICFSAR

2B37v2 [12] = molecular target: T6, 2B37v2; details: read-out: (+)-α-pinene spectral binding KS; enzyme 2B37v2; 25 °C
2B36v1 [13] = molecular target: T2, 2B36v1; details: read-out: (+)-α-pinene spectral binding KS; enzyme 2B36v1; 25 °C
2B35v1 [14] = molecular target: T4, 2B35v1; details: read-out: (+)-α-pinene spectral binding KS; enzyme 2B35v1; 25 °C
2B37v1 [15] = molecular target: T7, 2B37v1; details: read-out: (+)-α-pinene spectral binding KS; enzyme 2B37v1; 25 °C
[16] = ref Sridhar et al., 2012; cited from earlier work
[17] = system: CCOc1ccc2c(C(F)(F)F)cc(=O)oc2c1; experiment: 7-EFC O-deethylation, reconstituted system; assay type: biochemical, rat; details: other: enzyme 2B1; 37.0 °C
2B37v2 V114I/V480L = 2B37v2 V114I/V480L (Neotoma lepida, UniProt J9JD75, V114I/V480L, form not given); experiment: 7-EFC O-deethylation, reconstituted system; assay type: biochemical; details: enzyme 2B37v2 V114I/V480L
2B37v1 K262R [18] = molecular target: T3, 2B37v1 K262R; experiment: 7-EFC O-deethylation, reconstituted system; assay type: biochemical
2B37v1 [19] = molecular target: T7, 2B37v1; experiment: 7-EFC O-deethylation, reconstituted system; assay type: biochemical
2B37v2 V480L [20] = molecular target: T5, 2B37v2 V480L; experiment: 7-EFC O-deethylation, reconstituted system; assay type: biochemical; details: enzyme 2B37v2 V480L
2B37v2 V114I [21] = molecular target: T1, 2B37v2 V114I; experiment: 7-EFC O-deethylation, reconstituted system; assay type: biochemical; details: enzyme 2B37v2 V114I
2B37v2 [22] = molecular target: T6, 2B37v2; experiment: 7-EFC O-deethylation, reconstituted system; assay type: biochemical
2B35v1 [23] = molecular target: T4, 2B35v1; experiment: 7-EFC O-deethylation, reconstituted system; assay type: biochemical; details: substrate 7-EFC; enzyme 2B35v1
How it was run: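 Enzyme with C-terminal His4 tag, expressed in TOPP3 cells and purified on Ni-NTA then CM-Sepharose. Reconstituted with rat NADPH-P450 reductase and rat cytochrome b5 (P450:reductase:b5 1:4:2). 7-EFC 0–150 μM in 50 mM HEPES pH 7.4, 15 mM MgCl2. Started with 1 mM NADPH, 10 min at 37 °C, quenched with ice-cold acetonitrile, diluted into 0.1 M Tris pH 9.0. 7-HFC read at ex 410/em 510 nm, calibrated daily with 0–2 μM HFC. Michaelis-Menten fit.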

2B37v2 R262K [24] = molecular target: T8, 2B37v2 R262K; experiment: 7-EFC O-deethylation, reconstituted system; assay type: biochemical
2B36v1 [25] = molecular target: T2, 2B36v1; experiment: 7-EFC O-deethylation, reconstituted system; assay type: biochemical; details: enzyme 2B36v1
[26] = read-out: 7-BR O-debenzylation KM
[27] = read-out: 7-EFC O-deethylation KM

## COC(=O)[C@H](c1ccccc1Cl)N1CCc2sccc2C1 [clopidogrel]
Human 2B6
  KS: low micromolar
  maximal increase in HSP450 content upon binding: 2.6%

## O=c1ccc2nc3ccc(OCc4ccccc4)cc3oc-2c1 [7-BR, 7-benzyloxyresorufin]
2B37v2 V114I [1]
  7-BR O-debenzylation kcat: 0.13 ± 0.01 min^−^1
2B37v2 V114I [1]; [26]
  Km: 5.7 ± 1 µM
[2]
  solubility: ~10 µM (≈ 3.03 µg/mL)
2B36v1 [3]; 2B36v1 as fraction of 2B1
  efficiency for 7-BR O-debenzylation relative to 2B1: 1/40
2B36v1 [3]; enzyme 2B36v1
  7-BR O-debenzylation kcat: 0.10 ± 0.03 min^−^1
2B36v1 [3]; read-out: 7-BR O-debenzylation KM, enzyme 2B36v1
  Km: 1.7 ± 0.3 µM
2B37v1 K262R [4]
  7-BR O-debenzylation kcat: 0.15 ± 0.07 min^−^1
2B37v1 K262R [4]; [26]
  Km: 8.1 ± 0.7 µM
2B35v1 [5]
  O-dealkylation products: not detected
2B37v2 V480L [6]
  7-BR O-debenzylation kcat: 0.47 ± 0.08 min^−^1
2B37v2 V480L [6]; [26]
  Km: 4.5 ± 0.7 µM
2B37v2 [7]
  7-BR O-debenzylation kcat: 0.25 ± 0.06 min^−^1
2B37v2 [7]; [26]
  Km: 9.5 ± 0.5 µM
2B37v1 [8]
  7-BR O-debenzylation kcat: 0.16 ± 0.04 min^−^1
2B37v1 [8]; [26]
  Km: 7.2 ± 0.6 µM
Rat 2B1 [9]
  7-BR O-debenzylation kcat: ~ 4.5 min^−^1
2B37v2 R262K [10]
  7-BR O-debenzylation kcat: 0.18 ± 0.05 min^−^1
2B37v2 R262K [10]; [26]
  Km: 9.2 ± 0.7 µM

## (+)-α-pinene
Rat 2B1 [11]; maximum change in high-spin P450 content, enzyme 2B1
  (+)-α-pinene spectral binding %HSP450 Max Δ: 48.7 ± 1.3%
Rat 2B1 [11]; peak ~388 nm, trough ~420 nm, represented with 2B1, seen with each enzyme
  difference spectra type induced: Type I
Rat 2B1 [11]; read-out: (+)-α-pinene spectral binding KS, enzyme 2B1, 25 °C
  Kd: 0.87 ± 0.08 µM
2B37v2 [12]
  Kd: 0.91 ± 0.07 µM
2B36v1 [13]
  Kd: 0.58 ± 0.04 µM
2B35v1 [14]
  Kd: 1.27 ± 0.49 µM
2B37v1 [15]
  Kd: 9.33 ± 0.76 µM
[16]
  log P: 4.44

## CN[C@H]1CC[C@@H](c2ccc(Cl)c(Cl)c2)c2ccccc21 [sertraline]
Human 2B6
  maximal increase in HSP450 content upon binding: 0.8%

## Clc1ccccc1CN1CCc2sccc2C1 [ticlopidine]
Human 2B6
  KS: low micromolar
  maximal increase in HSP450 content upon binding: 2.3%

## rat 2B1 (Rattus norvegicus; E2A/G22K/H23K/K25S/N29K/P24T/R27K)
[17]
  Km: 32.4 ± 4.9 µM
  kcat: 0.115 ± 0.02 s⁻¹
  kcat/Km: 3500 M⁻¹ s⁻¹

## CCOc1ccc2c(C(F)(F)F)cc(=O)oc2c1 [7-EFC, 7-ethoxy-4-(trifluoromethyl)coumarin]
2B37v2 V114I/V480L
  7-EFC O-deethylation kcat: 20.8 ± 2.8 min^−^1
2B37v2 V114I/V480L; [27]
  Km: 32.5 ± 4.4 µM
2B37v1 K262R [18]; 2B37v1 K262R vs 2B37v1
  decrease in 7-EFC kcat: ~ 45%
  reduction of 7-EFC catalytic efficiency: ~ 35%
2B37v1 K262R [18]; enzyme 2B37v1 K262R
  7-EFC O-deethylation kcat: 5.4 ± 0.2 min^−^1
2B37v1 K262R [18]; read-out: 7-EFC O-deethylation KM, enzyme 2B37v1 K262R
  Km: 19 ± 2.3 µM
2B37v1 [19]; 2B37v1 vs 2B1
  7-EFC KM lower than 2B1: ~ 25%
  7-EFC catalytic efficiency higher than for 2B1: ~ 1.8 fold
  7-EFC kcat higher than that for 2B1: ~ 1.4 fold
  kcat for 7-EFC-O-deethylation greater than that of 2B1: ~ 50%
2B37v1 [19]; enzyme 2B37v1
  7-EFC O-deethylation kcat: 10.0 ± 0.3 min^−^1
2B37v1 [19]; read-out: 7-EFC O-deethylation KM, enzyme 2B37v1
  Km: 23.5 ± 2 µM
2B37v2 V480L [20]
  7-EFC O-deethylation kcat: 22.3 ± 2.0 min^−^1
2B37v2 V480L [20]; [27]
  Km: 23.9 ± 3.6 µM
2B37v2 V114I [21]
  7-EFC O-deethylation kcat: 6.3 ± 1.9 min^−^1
2B37v2 V114I [21]; [27]
  Km: 120 ± 2 µM
2B37v2 [22]; 2B37v2 vs 2B1
  kcat for 7-EFC-O-deethylation greater than that of 2B1: 2 fold
2B37v2 [22]; enzyme 2B37v2
  7-EFC O-deethylation kcat: 14.5 ± 8.3 min^−^1
2B37v2 [22]; read-out: 7-EFC O-deethylation KM, enzyme 2B37v2
  Km: 20 ± 4.2 µM
2B35v1 [23]
  O-dealkylation products: not detected
2B37v2 R262K [24]; 2B37v2 R262K vs 2B37v2
  decrease in 7-EFC catalytic efficiency: 85%
2B37v2 R262K [24]; enzyme 2B37v2 R262K
  7-EFC O-deethylation kcat: 2.0 ± 0.1 min^−^1
2B37v2 R262K [24]; read-out: 7-EFC O-deethylation KM, enzyme 2B37v2 R262K
  Km: 20.3 ± 2.8 µM
2B36v1 [25]
  7-EFC O-deethylation kcat: 3.3 ± 1.0 min^−^1
2B36v1 [25]; [27]
  Km: 18.3 ± 7 µM
